Most compounds without a hit are left out; they make up all but 2.6% or so of the library.
NR2E3 ag-1: human photoreceptor-specific nuclear receptor agonism. actives 0.35% (n = 360,000). AID 602229. inhibition of corepressor binding, % at 3.98 µM. Q9Y5X4. CHO-S Gal4-NCOR/VP16-NR2E3 two-hybrid, luciferase;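 active means inhibition above the mean of all tested compounds plus 3 SD, cut at about 70% in these data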;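 further: 0% = DMSO with NR2E3 transfected cells and 100% = cells lacking NR2E3 construct; higher means lower luciferase signal from less NR2E3 corepressor binding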
Target sequence (Q9Y5X4 whole entry, looked up, the tested form may be a part): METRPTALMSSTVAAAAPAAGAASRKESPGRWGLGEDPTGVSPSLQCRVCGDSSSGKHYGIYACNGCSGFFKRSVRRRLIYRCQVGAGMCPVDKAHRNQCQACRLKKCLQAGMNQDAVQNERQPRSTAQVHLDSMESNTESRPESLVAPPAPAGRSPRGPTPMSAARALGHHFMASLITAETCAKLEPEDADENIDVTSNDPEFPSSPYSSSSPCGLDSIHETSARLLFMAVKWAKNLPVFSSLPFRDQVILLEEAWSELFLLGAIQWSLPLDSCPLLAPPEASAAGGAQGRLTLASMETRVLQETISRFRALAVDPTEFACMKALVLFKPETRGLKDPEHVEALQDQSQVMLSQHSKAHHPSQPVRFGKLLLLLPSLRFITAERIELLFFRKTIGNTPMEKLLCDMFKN
PG9 binder: PG9 antibody binding by small molecule | actives 0.43% (n = 360,000) | TR-FRET gp120-PG9 antibody binding | AID 624416 | inhibition, % at 6.7 µM; in the data active means inhibition above about 8.5%
rCAG RNA binder: molecules binding r(CAG) RNA repeats. r(CAG) RNA repeat, TO-PRO-1 dye displacement fluorescence. inhibition, % at 3 µM. actives 1.3% (n = 370,000). AID 651821;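 active means inhibition above the plate cutoff, the mean of all test compounds on that plate plus 3 SD, cut at about 35% in these data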;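 further: 0% = DMSO alone and 100% = 100 µM mitoxantrone as full dye displacement; higher means more dye released from RNA so lower well fluorescence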
Rev-erbA mod: modulates human Rev-erb alpha binding to DNA | P20393 | Rev-erbα–FITC-DNA binding, fluorescence polarization, 90 min | activity, % at 10 µM | actives 0.79% (n = 370,000) | AID 1259318;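 active means activity above about 14%, limit read from the data; passing the limit was not always enough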;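 further: 0% = DMSO wells with 35 nM protein and 100% = DMSO wells with 750 nM protein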
NR2E3 ag-2: agonists of human nuclear receptor NR2E3. Q9Y5X4. GST-NR2E3/biotin-RetCOR TR-FRET, 1536-well. inhibition of corepressor binding, % at 4.78 µM. actives 0.12% (n = 320,000);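 active means percent inhibition above the cutoff of mean plus 3 SD of all tested compounds, set per screening campaign, cut at about 20% in these data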;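 further: 0% = DMSO wells and 100% = biotin wells as full block of FRET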
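System: GST-tagged NR2E3 plus biotinylated RetCOR corepressor; Amount: 1.35 nM GST-tagged NR2E3 final; Dosing: single nominal compound dose of 4.8 µM; Schedule: 5 h incubation at 4 °C; Technique: TR-FRET with europium anti-GST and streptavidin-D2, 340 nm excitation; Controls: biotin wells as high control, 0.6% DMSO wells as low control.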
NR2E3 ag confirm: NR2E3 agonism confirmed in two-hybrid assay | shares compounds with NR2E3 ag-1 | CHO-S mammalian two-hybrid NR2E3-NCOR, luciferase luminescence | inhibition, % at 3.98 µM | actives 51% (n = 2,300) | AID 624378;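 active means average inhibition above a cutoff equal to the mean inhibition of all tested compounds plus one SD, cut at about 70% in these data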;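 further: 0% = DMSO in NR2E3 cells and 100% = DMSO in cells lacking NR2E3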
GAL4-VP16 luc: GAL4-VP16 reporter inhibition in NR2E3 agonist counterscreen; CHO-S GAL4-VP16 luciferase reporter, luminescence; shares compounds with NR2E3 ag-1; inhibition, % at 3.98 µM; actives 29% (n = 2,300);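 active means mean inhibition above a cutoff equal to the average over all tested compounds plus one standard deviation, cut at about 70% in these data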;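 further: luciferase from a UAS reporter driven by GAL4-VP16 transactivation; 0% = DMSO with VP16-transfected cells and 100% = DMSO with cells lacking VP16; higher means less reporter light so more repression of VP16 activity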
An asterisk follows results filed as active.

Results for N#Cc1c(-c2ccc(F)cc2)cc(-c2ccccc2)nc1SCC(=O)NCC(=O)O ?
NR2E3 ag-1: -26.5; PG9 binder: -0.1; rCAG RNA binder: 23.2; Rev-erbA mod: 4.6; NR2E3 ag-2: 1.8

What do the screens show for `Cc1cc(=O)n(-c2ccc(O)cc2)[nH]1`?
NR2E3 ag-1: 55.9; PG9 binder: -2.5; rCAG RNA binder: 3.0; Rev-erbA mod: -6.7; NR2E3 ag-2: 14.0; NR2E3 ag confirm: -7.6; GAL4-VP16 luc: 3.7

Results for CCCC[C@@H]1C=C(C(=O)O)[C@H](c2ccc(C)cc2)N1S(=O)(=O)c1ccc(C)cc1 ?
NR2E3 ag-1: 8.6; PG9 binder: -0.5; rCAG RNA binder: 31.6; Rev-erbA mod: 5.6

How did CCOCCCNC(=O)CSCc1nc(-c2ccc(SC)cc2)oc1C do in these assays?
NR2E3 ag-1: 81.0*; PG9 binder: -0.4; rCAG RNA binder: -2.9; Rev-erbA mod: 3.5; NR2E3 ag-2: 2.1; NR2E3 ag confirm: 81.1*; GAL4-VP16 luc: 80.7*

What do the screens show for `Cc1cc(C)n2c(SC(C)C(=O)NC3(C#N)CCCCC3)nnc2n1` (stereo not given)?
NR2E3 ag-1: -11.9; PG9 binder: 1.4; rCAG RNA binder: 1.6; Rev-erbA mod: 0.3; NR2E3 ag-2: 3.8

How did CCCCc1c(-c2ccccc2OC)ncn1Cc1ccc(OC)c(Cl)c1 do in these assays?
PG9 binder: 1.2; rCAG RNA binder: -0.2; Rev-erbA mod: -3.9

Results for O=C(O)CCC(=O)OCCCc1cc2ccccc2c(=O)o1 ?
NR2E3 ag-1: 12.7; PG9 binder: 0.7; rCAG RNA binder: 3.4; Rev-erbA mod: -0.5

How did Cc1cc(C(=O)COc2cccnc2[N+](=O)[O-])c(C)n1-c1ccccc1 do in these assays?
NR2E3 ag-1: 70.9*; PG9 binder: -4.2; rCAG RNA binder: 2.0; Rev-erbA mod: 1.1; NR2E3 ag-2: -0.8; NR2E3 ag confirm: 72.0*; GAL4-VP16 luc: 54.0

What do the screens show for `COc1cc2c(cc1OC)CN(C1CCC(C(C)(C)C)CC1)CC2` (stereo not given)?
NR2E3 ag-1: 12.1; PG9 binder: -0.4; rCAG RNA binder: -9.6; Rev-erbA mod: 3.9

How did Cc1ccc(C)c(-n2sc3ccc(F)cc3c2=O)c1 do in these assays?
NR2E3 ag-1: 63.2; PG9 binder: 0.5; rCAG RNA binder: -1.3; Rev-erbA mod: 1.5; NR2E3 ag-2: 1.2; NR2E3 ag confirm: -18.3; GAL4-VP16 luc: -17.2

What do the screens show for `O=C(Nc1c(F)c(F)c(F)c(F)c1F)OC[C@@H]1CSCCS(=O)(=O)N1`?
PG9 binder: 1.7; rCAG RNA binder: 1.4; Rev-erbA mod: 5.0

Results for FC(F)(F)c1cnc(NNC(=S)Nc2ccccc2Cl)c(Cl)c1 ?
NR2E3 ag-1: 52.5; PG9 binder: 0.0; rCAG RNA binder: 3.5; Rev-erbA mod: 0.9; NR2E3 ag-2: 6.4; NR2E3 ag confirm: 65.6; GAL4-VP16 luc: 65.9

What do the screens show for `COC(=O)[C@]12C[C@H](CC(=O)N3CCC(c4ccccc4)CC3)C(=O)N(Cc3ccc4c(c3)OCO4)C1=C[C@H](COCc1ccccc1)O[C@@H]2C`?
PG9 binder: -0.2; rCAG RNA binder: 8.8; Rev-erbA mod: 0.2

What do the screens show for `Cc1ccc(-c2noc(CCC(=O)NCC3CCCO3)n2)cc1` (stereo not given)?
NR2E3 ag-1: 14.8; PG9 binder: 2.1; rCAG RNA binder: -1.6; Rev-erbA mod: 1.8; NR2E3 ag-2: 3.0

How did Cc1ccc2nc(-c3ccco3)c(Cc3ccsc3)n2c1 do in these assays?
PG9 binder: 0.9; rCAG RNA binder: 10.8; Rev-erbA mod: -6.7

What do the screens show for `O=C(COC(=O)CC1CC2CCC1C2)Nc1ccccc1[N+](=O)[O-]` (stereo not given)?
NR2E3 ag-1: -16.5; PG9 binder: -1.1; rCAG RNA binder: -1.1; Rev-erbA mod: 1.5

What do the screens show for `O=C1C2C3C=CC(C3)C2C(=O)N1c1ccc(Cc2ccncc2)cc1` (stereo not given)?
NR2E3 ag-1: 52.3; PG9 binder: 0.9; rCAG RNA binder: -6.6; Rev-erbA mod: -2.6; NR2E3 ag-2: 2.7; NR2E3 ag confirm: 12.1; GAL4-VP16 luc: 33.8

What do the screens show for `Clc1cccc(Cl)c1CON/C=N/c1ncnc2sccc12`?
NR2E3 ag-1: 60.2; PG9 binder: -1.4; rCAG RNA binder: -1.1; Rev-erbA mod: 1.7; NR2E3 ag-2: -4.2; NR2E3 ag confirm: 47.9; GAL4-VP16 luc: 54.8

What do the screens show for `O=C(C1CCC1)N1CCc2cc(S(=O)(=O)NCC3COc4ccccc4O3)ccc21` (stereo not given)?
NR2E3 ag-1: 67.4; PG9 binder: 1.0; rCAG RNA binder: 3.2; Rev-erbA mod: 1.6; NR2E3 ag-2: -1.9; NR2E3 ag confirm: 60.2; GAL4-VP16 luc: 36.5

What do the screens show for `CC(C)C(=O)Nc1cccc(C(=O)Nc2ccccc2C(=O)O)c1`?
NR2E3 ag-1: -36.4; PG9 binder: -1.4; rCAG RNA binder: 8.5; Rev-erbA mod: -0.9; NR2E3 ag-2: 6.0

What do the screens show for `COCCn1c(C)cc(C(=O)COC(=O)c2cccc(O)c2)c1C`?
NR2E3 ag-1: 58.8; PG9 binder: -1.5; rCAG RNA binder: -3.8; Rev-erbA mod: -3.7; NR2E3 ag-2: -0.2; NR2E3 ag confirm: 42.1; GAL4-VP16 luc: -7.2

How did Fc1cccc(CNc2ncnc3cc(Cl)ccc23)c1F do in these assays?
NR2E3 ag-1: 82.5*; PG9 binder: -1.3; rCAG RNA binder: 0.3; Rev-erbA mod: 6.3; NR2E3 ag-2: -0.1; NR2E3 ag confirm: 64.4; GAL4-VP16 luc: 52.5

How did Nn1c(SCc2cccc3ccccc23)nnc1-c1cc(-c2ccc(F)cc2)n[nH]1 do in these assays?
rCAG RNA binder: 8.8; Rev-erbA mod: 2.1

How did O=[N+]([O-])c1ccc(NC(=S)NCCc2ccc(Cl)cc2)cc1 do in these assays?
NR2E3 ag-1: 69.1; PG9 binder: -0.8; rCAG RNA binder: 24.8; Rev-erbA mod: 2.9; NR2E3 ag-2: 1.3; NR2E3 ag confirm: 96.4*; GAL4-VP16 luc: 88.4*

Results for COc1ccc(CN2C(=O)N3Cc4ccccc4C3CS2(=O)=O)cc1 (stereo not given) ?
rCAG RNA binder: 4.2; Rev-erbA mod: 5.4

What do the screens show for `Cc1cc(Nc2cc(C(F)(F)F)cc(C(F)(F)F)c2)cc(=O)n1-c1cc(C(F)(F)F)cc(C(F)(F)F)c1`?
PG9 binder: 0.5; rCAG RNA binder: 0.5; Rev-erbA mod: -0.9

Results for COc1ccc(S(=O)(=O)Nc2ccc3c(c2)CCC3)cc1 ?
NR2E3 ag-1: 5.8; PG9 binder: 0.1; rCAG RNA binder: 1.8; Rev-erbA mod: -5.5; NR2E3 ag-2: 1.3

What do the screens show for `CCCOc1ccc(Br)cc1CSC(=N)N`?
NR2E3 ag-1: 51.3; PG9 binder: -2.2; rCAG RNA binder: 11.2; Rev-erbA mod: 3.4; NR2E3 ag-2: -0.6; NR2E3 ag confirm: 45.8; GAL4-VP16 luc: 49.5
